Where “and” joins values, the source holds several entries; their conditions need not be identical. Equal values may be shown once.
Key:
Rattus norvegicus [1] = species on record: Rattus norvegicus; assay: Neuroprotective effect evaluated for excitatory amino acid receptor antagonism with the concentration at 1 uL in the corpus striatum of 9 rats with choline acetyltransferase as the marker enzyme.; type: functional
Summary of the method: (§1)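 […]-anaesthetised rats (4 mL/kg ip), stereotaxic cannula into corpus striatum; 1 µL infused containing kainate (10 nmol), quinolinic acid (300 nmol) or AMPA (100 nmol), with or without co-infused antagonist. After 3-day recovery, striata were homogenised in 50 mM Tris-HCl pH 7.4 with 0.2% Triton X-100 and spun 10000g for 10 min. Choline acetyltransferase or glutamic acid decarboxylase activity was reported as % remaining versus non-lesioned striatum.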

Rattus norvegicus [2] = species on record: Rattus norvegicus; assay: Neuroprotective effect evaluated for excitatory amino acid receptor antagonism with the concentration at 1 uL in the corpus striatum of 9 rats with glutamic acid decarboxylase as the marker enzyme.; type: functional; summary of the method: as §1
[3] = Inhibition of the binding of radioligand [3H]AMPA in the presence of the compound. at Non N-methyl-D-aspartate glutamate receptor
Summary of the method: (§2)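 Rat brain membrane [3H]AMPA binding run with 100 mM isothiocyanate present, so both high- and low-affinity AMPA sites are detected. Competitors were tested over concentration ranges of 1–1000 μM, and the IC50 was calculated from displacement data.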

[4] = biological target: Glutamate receptor ionotropic AMPA (Homo sapiens, UniProt P42261+P42262+P42263+P48058); assay: Inhibition of the binding of radioligand [3H]AMPA in the presence at low-affinity AMPA receptor sites.; type: protein-complex assay
Rattus norvegicus [5] = species on record: Rattus norvegicus; assay: Neuroprotective effect evaluated for excitatory amino acid receptor antagonism with the concentration at 1 uL in the corpus striatum of 3 rats with choline acetyltransferase as the marker enzyme.; type: functional
Summary of the method: (§3)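 Rat corpus striatum, stereotaxic infusion under […] anaesthesia (4 mL/kg ip). 1 μL solution held KAIN 10 nmol, quinolinic acid 300 nmol or AMPA 100 nmol, with or without antagonist 150 nmol. After 3 days recovery, striatum was homogenized in Tris-HCl/Triton X-100 and spun at 10000g. Choline acetyltransferase and glutamic acid decarboxylase activities were read as percent of non-lesioned tissue.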

Rattus norvegicus [6] = species on record: Rattus norvegicus; assay: Neuroprotective effect evaluated for excitatory amino acid receptor antagonism with the concentration at 1 uL in the corpus striatum of 3 rats with glutamic acid decarboxylase as the marker enzyme.; type: functional; summary of the method: as §3
Rattus norvegicus [7] = species on record: Rattus norvegicus; assay: Neuroprotective effect evaluated for excitatory amino acid receptor antagonism with the concentration at 1 uL in the corpus striatum of 5 rats with glutamic acid decarboxylase as the marker enzyme.; type: functional; summary of the method: as §1
Rattus norvegicus [8] = species on record: Rattus norvegicus; assay: Neuroprotective effect evaluated for excitatory amino acid receptor antagonism with the concentration at 1 uL in the corpus striatum of 5 rats with choline acetyltransferase as the marker enzyme.; type: functional; summary of the method: as §1
Rattus norvegicus [9] = species on record: Rattus norvegicus; assay: Neuroprotective effect evaluated for excitatory amino acid receptor antagonism with the concentration at 1 uL in the corpus striatum of 7 rats with choline acetyltransferase as the marker enzyme.; type: functional; summary of the method: as §1
Rattus norvegicus [10] = species on record: Rattus norvegicus; assay: Neuroprotective effect evaluated for excitatory amino acid receptor antagonism with the concentration at 1 uL in the corpus striatum of 7 rats with glutamic acid decarboxylase as the marker enzyme.; type: functional; summary of the method: as §1
Rattus norvegicus [11] = species on record: Rattus norvegicus; assay: Neuroprotective effect evaluated for excitatory amino acid receptor antagonism with the concentration at 1 uL in the corpus striatum of 14 rats with choline acetyltransferase as the marker enzyme.; type: functional; set-up: concentration or dose not given beside the values; summary of the method: as §1
Rattus norvegicus [12] = species on record: Rattus norvegicus; assay: Neuroprotective effect evaluated for excitatory amino acid receptor antagonism with the concentration at 1 uL in the corpus striatum of 14 rats with glutamic acid decarboxylase as the marker enzyme.; type: functional; summary of the method: as §1
[13] = Inhibition of the binding of radioligand [3H]AMPA in the presence at Non N-methyl-D-aspartate glutamate receptor; summary of the method: as §2

Compound: Cc1onc(O)c1CC(N)C(=O)O.Cc1onc(O)c1Cn1oc(C)c(CC(N)C(=O)O)c1=O (stereo unspecified)
- Enzyme activity (Rattus norvegicus [1]): 53%
- Enzyme activity (Rattus norvegicus [2]): 39%

Compound: Cc1onc(O)c1Cn1oc(C)c(CC(N)C(=O)O)c1=O (stereo unspecified)
- IC50 [3]: 29 µM
- IC50 [4]: 335 µM

Compound: Cc1onc(OCC(=O)O)c1CC(N)C(=O)O.O=C(O)c1cccnc1C(=O)O (stereo unspecified)
- Enzyme activity (Rattus norvegicus [5]): 52%
- Enzyme activity (Rattus norvegicus [6]): 64%

Compound: Cc1onc(O)c1Cn1oc(C)c(CC(N)C(=O)O)c1=O.O=C(O)c1cccnc1C(=O)O (stereo unspecified)
- Enzyme activity (Rattus norvegicus [7]): 49%
- Enzyme activity (Rattus norvegicus [8]): 50%

Compound: Cc1onc(O)c1CC(N)C(=O)O.O=C(O)C1CN(CCCP(=O)(O)O)CCN1 (stereo unspecified)
- Enzyme activity (Rattus norvegicus [9]): 55%
- Enzyme activity (Rattus norvegicus [10]): 50%

Compound: Cc1onc(O)c1CC(N)C(=O)O.Cc1onc(OCC(=O)O)c1CC(N)C(=O)O (stereo unspecified)
- Enzyme activity (Rattus norvegicus [11]): 68%
- Enzyme activity (Rattus norvegicus [12]): 62%

Compound: O=C(O)C1CN(CCCP(=O)(O)O)CCN1.O=C(O)c1cccnc1C(=O)O (stereo unspecified)
- Enzyme activity (Rattus norvegicus [7]): 99%
- Enzyme activity (Rattus norvegicus [8]): 98%

Compound: Cc1onc(OCC(=O)O)c1CC(N)C(=O)O (stereo unspecified)
- IC50 [13]: 90 µM
- IC50 [4]: 98 µM

Compound: Cc1onc(O)c1CC(N)C(=O)O [(R,S)-AMPA]
- Enzyme activity (Rattus norvegicus [11]): 53% and 40%

Compound: C=C(C)[C@H]1CN[C@H](C(=O)O)[C@H]1CC(=O)O [KAINIC ACID]
- Enzyme activity (Rattus norvegicus [9]): 34%
- Enzyme activity (Rattus norvegicus [10]): 44%

Compound: O=C(O)c1cccnc1C(=O)O [QUINOLINIC ACID]
- Enzyme activity (Rattus norvegicus [11]): 61%
- Enzyme activity (Rattus norvegicus [12]): 53%
